One series addresses T1, BMPR2 (Homo sapiens, UniProt Q13873).
T1 sequence (Q13873 27-1038): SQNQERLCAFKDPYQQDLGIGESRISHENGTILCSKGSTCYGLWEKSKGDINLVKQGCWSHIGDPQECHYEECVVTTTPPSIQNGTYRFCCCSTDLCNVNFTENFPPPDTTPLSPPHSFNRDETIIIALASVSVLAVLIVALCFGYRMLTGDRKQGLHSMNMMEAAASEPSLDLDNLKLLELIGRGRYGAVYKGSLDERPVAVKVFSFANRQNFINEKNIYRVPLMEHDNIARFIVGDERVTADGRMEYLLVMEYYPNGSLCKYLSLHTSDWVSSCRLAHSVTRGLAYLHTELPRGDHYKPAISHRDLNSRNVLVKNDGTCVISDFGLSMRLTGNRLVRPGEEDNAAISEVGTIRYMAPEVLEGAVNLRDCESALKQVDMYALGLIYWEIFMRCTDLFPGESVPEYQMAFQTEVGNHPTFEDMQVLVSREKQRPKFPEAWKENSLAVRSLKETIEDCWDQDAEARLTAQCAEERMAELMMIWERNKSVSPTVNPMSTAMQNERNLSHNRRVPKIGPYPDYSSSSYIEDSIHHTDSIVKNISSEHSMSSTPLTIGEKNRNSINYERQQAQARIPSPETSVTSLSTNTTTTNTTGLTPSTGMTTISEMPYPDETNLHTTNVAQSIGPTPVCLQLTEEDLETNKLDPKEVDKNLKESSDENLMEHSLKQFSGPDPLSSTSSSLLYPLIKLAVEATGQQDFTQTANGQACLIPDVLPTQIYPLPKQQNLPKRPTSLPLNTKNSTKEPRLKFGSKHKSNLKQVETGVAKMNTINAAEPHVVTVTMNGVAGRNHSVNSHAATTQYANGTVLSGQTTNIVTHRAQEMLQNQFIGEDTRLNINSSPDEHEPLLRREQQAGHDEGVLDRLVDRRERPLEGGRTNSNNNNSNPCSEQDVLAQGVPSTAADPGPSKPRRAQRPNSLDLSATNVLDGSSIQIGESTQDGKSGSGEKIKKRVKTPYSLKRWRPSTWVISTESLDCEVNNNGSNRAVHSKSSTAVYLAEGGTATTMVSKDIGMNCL
Put plainly: ThermoFisher SelectScreen LanthaScreen assay. In kind it is binding. The note with it: than CDD-1115. Background: Time-resolved FRET reads energy transfer from a long-lived donor to a nearby acceptor.

A further series concerns the target BMPR1A (ALK3) (Homo sapiens, UniProt P36894). Put plainly: ThermoFisher SelectScreen LanthaScreen assay. Type of series: binding. The note with it: ALK3 vs BMPR2.
The target in the next series is T2, TGFBR1 (ALK5) (Homo sapiens, UniProt P36897).
T2 sequence (P36897 34-503): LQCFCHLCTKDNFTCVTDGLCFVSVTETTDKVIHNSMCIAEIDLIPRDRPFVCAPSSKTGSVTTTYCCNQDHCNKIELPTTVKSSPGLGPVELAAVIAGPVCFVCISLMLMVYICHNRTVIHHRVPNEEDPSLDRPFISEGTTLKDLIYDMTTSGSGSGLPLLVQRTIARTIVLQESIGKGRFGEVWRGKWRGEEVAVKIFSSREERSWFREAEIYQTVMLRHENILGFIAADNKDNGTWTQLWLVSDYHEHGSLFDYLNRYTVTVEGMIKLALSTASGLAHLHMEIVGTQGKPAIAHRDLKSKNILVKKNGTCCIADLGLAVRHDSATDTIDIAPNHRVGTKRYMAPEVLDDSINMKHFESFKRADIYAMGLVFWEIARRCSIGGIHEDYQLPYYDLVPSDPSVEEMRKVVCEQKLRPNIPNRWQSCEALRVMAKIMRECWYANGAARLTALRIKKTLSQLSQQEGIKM
In words: ThermoFisher SelectScreen LanthaScreen assay. Type of series: binding. The conditions noted are these: ALK5 vs BMPR2.

The target in another series is BMPR1B (ALK6) (Homo sapiens, UniProt O00238). In words: ThermoFisher SelectScreen LanthaScreen assay. In kind it is binding. The conditions noted are these: ALK6 vs BMPR2.
Series [1] is described as follows: Metabolic stability in mouse liver microsomes. The conditions noted are these: compared with analogue (CDD-1115 for CDD-1281, CDD-1431 for CDD-1653). In kind it is in vitro ADME. A general note: Liver microsomes are a subcellular fraction often used to study metabolism.
Series [2] is described as follows: Metabolic stability in human liver microsomes. Type of series: in vitro ADME. The note with it: compared with analogue (CDD-1115 for CDD-1281, CDD-1431 for CDD-1653). The gist of the method:
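Human liver microsomes (0.5 mg protein/mL) incubated at 37 °C with test compound (2.0 μM) and NADPH cofactor (1.0 mM). Samples taken at 0, 30 and 60 min, in duplicate. […] Half-life was compared with that of the paired structural analogue.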

Series [3] concerns pSMAD1/5 in human umbilical vein endothelial cells (HUVECs). In words: pSMAD1/5 Western blot, BMP9-stimulated HUVECs. In kind it is cell-based. The conditions noted are these: 25 μM, 30 min pretreatment, 0.5 ng/mL BMP9 15 min. An outline of the steps: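 HUVECs, about 3 × 10^5 per well, starved overnight in Kaighn's F-12 with 0.5% FBS and 30 μg/mL endothelial cell growth supplement. Pretreated with inhibitors for 30 min, then given 0.5 ng/mL BMP9 for 15 min. Lysed with protease and phosphatase inhibitors. SDS-PAGE immunoblot for pSMAD1/5, SMAD1, SMAD5 and GAPDH, with densitometry. n = 3 biological replicates; one-way ANOVA with Tukey post hoc test.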

Bounds are passed on as bounds.

BMPR1A (ALK3), sequence (P36894 24-532): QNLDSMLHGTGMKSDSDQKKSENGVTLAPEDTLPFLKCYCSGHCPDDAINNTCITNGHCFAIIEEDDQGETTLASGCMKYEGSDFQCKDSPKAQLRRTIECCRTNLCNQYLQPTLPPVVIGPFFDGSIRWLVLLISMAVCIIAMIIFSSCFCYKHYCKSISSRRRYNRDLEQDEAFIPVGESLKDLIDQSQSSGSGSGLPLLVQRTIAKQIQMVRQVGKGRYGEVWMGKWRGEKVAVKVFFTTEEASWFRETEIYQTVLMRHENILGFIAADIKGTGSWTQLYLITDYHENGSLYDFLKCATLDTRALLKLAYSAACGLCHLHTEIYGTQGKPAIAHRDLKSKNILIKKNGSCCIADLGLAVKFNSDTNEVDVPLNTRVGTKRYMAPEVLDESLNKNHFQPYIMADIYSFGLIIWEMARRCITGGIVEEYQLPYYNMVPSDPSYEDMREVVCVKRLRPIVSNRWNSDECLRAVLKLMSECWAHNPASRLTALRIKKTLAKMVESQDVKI
BMPR1B (ALK6), sequence (O00238 14-502): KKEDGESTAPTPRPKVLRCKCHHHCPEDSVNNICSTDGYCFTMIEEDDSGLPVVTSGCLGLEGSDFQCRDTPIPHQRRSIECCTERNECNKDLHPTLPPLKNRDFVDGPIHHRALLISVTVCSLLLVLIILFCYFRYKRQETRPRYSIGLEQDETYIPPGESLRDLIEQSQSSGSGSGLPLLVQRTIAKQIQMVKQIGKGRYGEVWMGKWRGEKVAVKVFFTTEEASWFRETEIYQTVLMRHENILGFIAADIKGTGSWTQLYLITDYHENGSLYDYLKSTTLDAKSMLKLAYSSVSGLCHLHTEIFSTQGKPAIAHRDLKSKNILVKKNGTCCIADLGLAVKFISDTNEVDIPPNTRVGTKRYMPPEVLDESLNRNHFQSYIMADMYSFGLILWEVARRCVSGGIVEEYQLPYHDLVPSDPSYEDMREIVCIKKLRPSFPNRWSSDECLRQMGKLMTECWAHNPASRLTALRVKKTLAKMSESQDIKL

For the compound `NC(=O)c1cccc(CNC(=O)c2ccc3nc(-c4ccc5cnccc5c4)n(C4CCCC4)c3c2)c1` [CDD-1281, N-(3-Carbamoylbenzyl)-1-cyclopentyl-2-(isoquinolin-6-yl)-1H-benzo[d]imidazole-6-carboxamide], the “fold higher potency (IC50)” value on BMPR2 is reported as 1.5 fold. For the same compound, the selectivity on BMPR1A (ALK3), at TGFBR1 (ALK5) and at BMPR1B (ALK6) was greater than 830× each time. For the same compound, the “fold increase of half-life in MLM” value in series [1] is reported as 3.5 fold. In series [2], the “fold increase of half-life in HLM” value worked out at 11.0 fold. The “phosphorylation of SMAD1/5 (pSMAD1/5)” value in series [3] is listed as “significantly decreased”.

For the origin of these results see article PMC9924264 (Journal of Medicinal Chemistry, 2023).
